Reference: ChEMBL document CHEMBL1133628, “Nonnucleoside human cytomegalovirus inhibitors: synthesis and antiviral evaluation of (chlorophenylmethyl)benzothiadiazine dioxide derivatives” (J Med Chem, 2000)

system: Human betaherpesvirus 5; experiment: In vitro inhibition of HCMV (AD-169) plaque formation.; assay type: functional, organism-based; settings: not given
In short: (§1)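 Confluent HEL fibroblasts infected with HCMV at 100 PFU of cell-free virus; after a 2-h adsorption, residual virus removed and cells incubated in MEM with 2% FCS containing serial 5-fold compound dilutions, in duplicate. Fixed with ethanol after 7 days at 37 °C, 5% CO2, then Giemsa-stained; cytopathic effect scored microscopically. IC50 read graphically from % cytopathicity; mean of two experiments.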

SMILES | IC50
O=C1c2ccccc2N(COCc2ccccc2)S(=O)(=O)N1COCc1ccccc1 | 12 µM
O=C(OCOCN1c2ccccc2C(=O)N(Cc2ccccc2)S1(=O)=O)c1ccccc1 | 29 µM
O=C1c2ccccc2N(Cc2ccccc2Cl)S(=O)(=O)N1COCc1ccccc1 | 10 µM
O=C1c2ccccc2N(Cc2cccc(Cl)c2)S(=O)(=O)N1Cc1ccccc1 | > 5 µM
O=S1(=O)N=C(OCc2ccccc2)c2ccccc2N1Cc1ccc(Cl)c(Cl)c1 | > 50 µM

system: HEL; experiment: Inhibition of cell growth in HEL cells.; assay type: functional; settings: Homo sapiens
In short: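 HEL fibroblasts seeded at 5×10^3 cells/well and left to proliferate 24 h, then given compound dilutions in duplicate. Incubated 3 days at 37 °C, 5% CO2; cells counted with a Coulter counter. CC50 is the concentration reducing cell growth by 50%.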

SMILES | CC50
O=C1c2ccccc2N(COCc2ccccc2)S(=O)(=O)N1COCc1ccccc1 | 130 µM
O=C(OCOCN1c2ccccc2C(=O)N(Cc2ccccc2)S1(=O)=O)c1ccccc1 | 37 µM
O=C1c2ccccc2N(Cc2ccccc2Cl)S(=O)(=O)N1COCc1ccccc1 | > 50 µM
O=C1c2ccccc2N(Cc2cccc(Cl)c2)S(=O)(=O)N1Cc1ccccc1 | > 200 µM
O=S1(=O)N=C(OCc2ccccc2)c2ccccc2N1Cc1ccc(Cl)c(Cl)c1 | > 200 µM

system: Human alphaherpesvirus 3; experiment: In vitro inhibition of Thymidine Kinase-Varicella-Zoster Virus(OKA) plaque formation.; assay type: functional, organism-based; settings: Human alphaherpesvirus 3, oka
In short: (§2)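 Confluent HEL fibroblasts infected with VZV at 20 PFU; after a 2-h adsorption, residual virus removed and cells incubated in MEM with 2% FCS containing serial 5-fold compound dilutions, in duplicate. Fixed with ethanol after 5 days at 37 °C, 5% CO2, then Giemsa-stained; plaques counted microscopically. IC50 read graphically from plaque number (% of control); mean of two independent experiments.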

SMILES | IC50
O=C1c2ccccc2N(COCc2ccccc2)S(=O)(=O)N1COCc1ccccc1 | 14 µM
O=C(OCOCN1c2ccccc2C(=O)N(Cc2ccccc2)S1(=O)=O)c1ccccc1 | > 44 µM
O=C1c2ccccc2N(Cc2ccccc2Cl)S(=O)(=O)N1COCc1ccccc1 | > 50 µM
O=C1c2ccccc2N(Cc2cccc(Cl)c2)S(=O)(=O)N1Cc1ccccc1 | > 50 µM
O=S1(=O)N=C(OCc2ccccc2)c2ccccc2N1Cc1ccc(Cl)c(Cl)c1 | > 50 µM

system: Human alphaherpesvirus 3; experiment: In vitro inhibition of Thymidine Kinase deficient Varicella Zoster Virus (YS/R) plaque formation.; assay type: functional, organism-based; settings: not given; in short: as §2

SMILES | IC50
O=C1c2ccccc2N(COCc2ccccc2)S(=O)(=O)N1COCc1ccccc1 | 10 µM
O=C(OCOCN1c2ccccc2C(=O)N(Cc2ccccc2)S1(=O)=O)c1ccccc1 | 26 µM
O=C1c2ccccc2N(Cc2ccccc2Cl)S(=O)(=O)N1COCc1ccccc1 | 8 µM
O=S1(=O)N=C(OCc2ccccc2)c2ccccc2N1Cc1ccc(Cl)c(Cl)c1 | > 50 µM

system: CCRF-CEM; experiment: In vitro inhibition of CEM cell proliferation.; assay type: functional; settings: Homo sapiens
In short: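 CEM cell proliferation measured alongside the HIV assays; CC50 is the concentration reducing CEM cell proliferation by 50%.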

SMILES | CC50
O=C1c2ccccc2N(COCc2ccccc2)S(=O)(=O)N1COCc1ccccc1 | 27.7 µM
O=C(OCOCN1c2ccccc2C(=O)N(Cc2ccccc2)S1(=O)=O)c1ccccc1 | 100 µM
O=C1c2ccccc2N(Cc2ccccc2Cl)S(=O)(=O)N1COCc1ccccc1 | 22.2 µM
O=C1c2ccccc2N(Cc2cccc(Cl)c2)S(=O)(=O)N1Cc1ccccc1 | 21.3 µM
O=S1(=O)N=C(OCc2ccccc2)c2ccccc2N1Cc1ccc(Cl)c(Cl)c1 | 30.5 µM

system: Human alphaherpesvirus 3; experiment: In vitro inhibition of Thymidine Kinase deficient Varicella Zoster Virus (07/1) plaque formation.; assay type: functional, organism-based; settings: not given; in short: as §2

SMILES | IC50
O=C1c2ccccc2N(COCc2ccccc2)S(=O)(=O)N1COCc1ccccc1 | > 50 µM
O=C(OCOCN1c2ccccc2C(=O)N(Cc2ccccc2)S1(=O)=O)c1ccccc1 | > 44 µM
O=C1c2ccccc2N(Cc2ccccc2Cl)S(=O)(=O)N1COCc1ccccc1 | > 50 µM
O=C1c2ccccc2N(Cc2cccc(Cl)c2)S(=O)(=O)N1Cc1ccccc1 | 30 µM
O=S1(=O)N=C(OCc2ccccc2)c2ccccc2N1Cc1ccc(Cl)c(Cl)c1 | > 50 µM

system: Human immunodeficiency virus 2; experiment: In vitro inhibition of HIV-2(ROD) cytopathicity in CEM cells.; assay type: functional, organism-based; settings: Human immunodeficiency virus 2, CCRF-CEM
In short: (§3)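 CEM cells at 4×10^5 cells/mL infected with HIV-1 IIIB or HIV-2 ROD (stocks from MT-4 supernatants) at ~100 CCID50/mL, then immediately mixed with compound dilutions. Giant cell formation scored microscopically after 4 days; EC50 is the concentration inhibiting it by 50%. Triplicate assays.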

SMILES | EC50
O=C1c2ccccc2N(COCc2ccccc2)S(=O)(=O)N1COCc1ccccc1 | 25 µM
O=C(OCOCN1c2ccccc2C(=O)N(Cc2ccccc2)S1(=O)=O)c1ccccc1 | > 40 µM
O=C1c2ccccc2N(Cc2ccccc2Cl)S(=O)(=O)N1COCc1ccccc1 | > 10 µM
O=C1c2ccccc2N(Cc2cccc(Cl)c2)S(=O)(=O)N1Cc1ccccc1 | > 10 µM
O=S1(=O)N=C(OCc2ccccc2)c2ccccc2N1Cc1ccc(Cl)c(Cl)c1 | > 10 µM

system: Human betaherpesvirus 5; experiment: In vitro inhibition of HCMV (Davis) plaque formation.; assay type: functional, organism-based; settings: not given; in short: as §1

SMILES | IC50
O=C1c2ccccc2N(COCc2ccccc2)S(=O)(=O)N1COCc1ccccc1 | 12 µM
O=C(OCOCN1c2ccccc2C(=O)N(Cc2ccccc2)S1(=O)=O)c1ccccc1 | > 44 µM
O=C1c2ccccc2N(Cc2ccccc2Cl)S(=O)(=O)N1COCc1ccccc1 | 10 µM
O=C1c2ccccc2N(Cc2cccc(Cl)c2)S(=O)(=O)N1Cc1ccccc1 | > 5 µM
O=S1(=O)N=C(OCc2ccccc2)c2ccccc2N1Cc1ccc(Cl)c(Cl)c1 | > 50 µM

system: HEL; experiment: In vitro alteration in cell morphology in HEL cells.; assay type: functional; settings: Homo sapiens
In short: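 Normal HEL cells exposed to compounds and examined microscopically; minimum cytotoxic concentration is the lowest giving a detectable change in cell morphology. Duplicate assays.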

SMILES | MCC
O=C1c2ccccc2N(COCc2ccccc2)S(=O)(=O)N1COCc1ccccc1 | 200 µM
O=C(OCOCN1c2ccccc2C(=O)N(Cc2ccccc2)S1(=O)=O)c1ccccc1 | 110 µM
O=C1c2ccccc2N(Cc2ccccc2Cl)S(=O)(=O)N1COCc1ccccc1 | 200 µM
O=C1c2ccccc2N(Cc2cccc(Cl)c2)S(=O)(=O)N1Cc1ccccc1 | > 5 µM
O=S1(=O)N=C(OCc2ccccc2)c2ccccc2N1Cc1ccc(Cl)c(Cl)c1 | 200 µM

system: Human immunodeficiency virus 1; experiment: In vitro inhibition of HIV-1(IIIB) cytopathicity in CEM cells.; assay type: functional, organism-based; settings: Human immunodeficiency virus 1, CCRF-CEM; in short: as §3

SMILES | EC50
O=C1c2ccccc2N(COCc2ccccc2)S(=O)(=O)N1COCc1ccccc1 | 25 µM
O=C(OCOCN1c2ccccc2C(=O)N(Cc2ccccc2)S1(=O)=O)c1ccccc1 | > 40 µM
O=C1c2ccccc2N(Cc2ccccc2Cl)S(=O)(=O)N1COCc1ccccc1 | > 10 µM
O=C1c2ccccc2N(Cc2cccc(Cl)c2)S(=O)(=O)N1Cc1ccccc1 | 5.5 µM
O=S1(=O)N=C(OCc2ccccc2)c2ccccc2N1Cc1ccc(Cl)c(Cl)c1 | > 10 µM

system: Human alphaherpesvirus 3; experiment: In vitro inhibition of Thymidine Kinase-Varicella Zoster Virus(YS) plaque formation.; assay type: functional, organism-based; settings: not given; in short: as §2

SMILES | IC50
O=C1c2ccccc2N(COCc2ccccc2)S(=O)(=O)N1COCc1ccccc1 | > 50 µM
O=C(OCOCN1c2ccccc2C(=O)N(Cc2ccccc2)S1(=O)=O)c1ccccc1 | > 44 µM
O=C1c2ccccc2N(Cc2ccccc2Cl)S(=O)(=O)N1COCc1ccccc1 | > 50 µM
O=C1c2ccccc2N(Cc2cccc(Cl)c2)S(=O)(=O)N1Cc1ccccc1 | > 50 µM
O=S1(=O)N=C(OCc2ccccc2)c2ccccc2N1Cc1ccc(Cl)c(Cl)c1 | > 20 µM
